≈ marks a conversion by molar mass, not a printed value.
How the values were obtained:
[1] = Pharmacokinetics in rhesus macaques; type: in vivo, Rhesus Macaques (Macaca mulatta)
Procedure, shortened: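 Two rhesus macaques, fasted overnight with water allowed. Oral powder was mixed into a chocolate treat, with dose set by the amount eaten. After a 2-week washout, i.v. dosing used 5 mg/mL in 25% Cremophor EL/75% PBS. Ketamine 10 mg/kg i.m. for sampling. EDTA plasma taken pre-dose to 24 h, C18 SPE, then LC-ESI-MS (m/z 277; analogue internal standard; calibration 25 nM–2.5 µM). F = dose-normalised AUC po/iv.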

Solubility in solvents = type: physicochemical
[2] = male, rhesus monkey, plasma, iv, 5 mg/kg
[3] = male, rhesus monkey, plasma, po, 50 mg/kg

Q: For `Clc1ccccc1C(c1ccccc1)(c1ccccc1)n1cccn1` [TRAM-34, 1-[(2-chlorophenyl)-diphenylmethyl]-1H-pyrazole], which AUC(0-t) [1, 2] is on record?
A: Its AUC(0-t) is 3.64 µM·h.

Q: What about the Vd [1, 2] of the same compound?
A: Its Vd is 11.1 L/kg.

Q: What about the clearance [1, 2] of the same compound?
A: Its clearance is 53.3 mL/min/kg.

Q: And the bioavailability ([1]; male, rhesus monkey, plasma, oral, 50 mg/kg)?
A: Its bioavailability is 0.3%.

Q: And the AUC(0-t) [1, 3]?
A: The AUC(0-t) was 0.103 µM·h.

Q: And the Cmax [1, 3]?
A: Its Cmax is 22.5 nM.

Q: What about the Tmax [1, 3] of the same compound?
A: Its Tmax is 2 h.

Q: And the Vd ([1]; oral powder without enteric coating, 50 mg/kg, Rhesus Macaques)?
A: Its Vd is 6.5 L/kg.

Q: And the solubility (Solubility in solvents; ethanol, organic solvent or mixture)?
A: Its solubility is 4000 µg/mL (≈ 11.6 mM).

Q: What about the solubility in water (Solubility in solvents; water) of the same compound?
A: The solubility in water was “practically insoluble in water”.

Source: paper PMC3337761 (Drug Development and Industrial Pharmacy, 2010)
